Bioassay records from PubChem BioAssay.
Shown are actives, neighbours in structure and some others; about 2.1% of the full set was active somewhere.
SR-BI HDL uptake – inhibitors of SR-BI mediated HDL lipid uptake, primary screen, ldlA[mSR-BI] cells, fluorescence, single point | Scavenger receptor class B member 1 (Mus musculus), Q61009 | ldlA[mSR-BI] CHO cells, DiI-HDL uptake fluorescence, 3 h | inhibition, % at 12.5 µM | 320,000 compounds, 0.96% hits | AID 488896, 2010;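 active = mean replicate inhibition of at least 70% and a set share of replicates each scoring 70 or more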
Target sequence (Q61009 whole entry, looked up): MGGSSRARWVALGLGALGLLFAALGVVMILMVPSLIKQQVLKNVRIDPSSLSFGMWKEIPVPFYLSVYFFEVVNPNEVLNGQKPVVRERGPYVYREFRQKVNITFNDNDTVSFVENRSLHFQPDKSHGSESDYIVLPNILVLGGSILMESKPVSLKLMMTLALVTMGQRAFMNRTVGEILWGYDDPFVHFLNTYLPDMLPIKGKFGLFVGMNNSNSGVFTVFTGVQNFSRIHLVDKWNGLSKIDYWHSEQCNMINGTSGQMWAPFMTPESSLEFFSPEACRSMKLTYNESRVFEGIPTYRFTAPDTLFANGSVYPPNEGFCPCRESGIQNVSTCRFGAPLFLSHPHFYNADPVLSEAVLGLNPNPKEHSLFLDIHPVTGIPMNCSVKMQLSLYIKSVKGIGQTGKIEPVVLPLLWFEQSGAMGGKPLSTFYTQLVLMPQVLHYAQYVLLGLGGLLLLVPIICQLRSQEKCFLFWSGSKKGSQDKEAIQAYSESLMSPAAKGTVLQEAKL
SR-BI DiI-HDL act – activators of SR-BI mediated DiI-HDL uptake, primary screen, ldlA[mSR-BI] CHO cells, DiI fluorescence. AID 504775, 2011. 320,000 compounds, 0.096% hits. activation, % at 12.5 µM. 3 h; 100 = double the neutral-control signal;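 active = mean replicate activation of at least 60% and every replicate at or above 60%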
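Material – SR-BI-overexpressing, LDLR-lacking CHO cells · Medium – BSA-supplemented, HEPES-buffered Ham's F12, pH 7.4 · Doses – single concentration · Times – compound with DiI-HDL co-incubation, 3 h at 37 °C · Measured by – bottom-read fluorescence, 550/595 nm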
miR122 inh – miR-122 Renilla sensor signal increase in Huh7, primary screen, miR-122 inhibitor project, cell-based, single point, plate reader | Huh7 miR-122 Renilla luciferase sensor, 48 h; neutral wells = 0, positive control = 100 | 340,000 compounds, 0.3% hits | activation (reporter increase), % at 12.5 µM;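 active = mean replicate activation score at least 90 and every replicate individually at or above 90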;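 note: higher luciferase means less miR-122 activity so hits act as miR-122 inhibitors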
CAL PDZ FP-1 – untagged CAL PDZ binding inhibitors, primary screen, biochemical, fluorescence polarization, HTS; AID 602252, 2012; 300,000 compounds, 0.92% hits; purified CAL PDZ, TMR-peptide fluorescence polarization, 1 h; Golgi-associated PDZ and coiled-coil motif-containing protein (Homo sapiens), Q9HD26; inhibition, % at 24.9 µM;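 active = mean inhibition of at least 30% with at least half of replicates also reaching 30%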
ARNT-TACC3 inh – disruptors of ARNT/TACC3 protein interaction, primary screen, biochemical, AlphaScreen, single concentration; AlphaScreen His-ARNT PAS-B/GST-TACC3 binding, luminescence; TACC3 fragment carries E629A point mutation; Transforming acidic coiled-coil-containing protein 3 (Homo sapiens), Q9Y6A5; inhibition, % at 9.99 µM; 390,000 compounds, 0.66% hits;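 active = mean inhibition of replicates at least 50% and at least half of replicates each reaching 50%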
CAL PDZ FP-2 – CAL PDZ peptide-binding inhibitors, primary screen, biochemical, fluorescence polarization, Cer-tagged CAL PDZ, HTS; Golgi-associated PDZ and coiled-coil motif-containing protein (Homo sapiens), Q9HD26; purified CAL PDZ, TMR-peptide fluorescence polarization, 1 h; inhibition, % at 20 µM; 330,000 compounds, 0.02% hits; AID 504414, 2011;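 active = highest replicate inhibition of at least 40%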
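Test system: purified CerCALP PDZ construct; Compound dosing: one concentration, 20 µM compound; Also added: TMR-labelled reporter peptide T*-PRC34 bound in PDZ groove; Read-out: inhibition from polarization loss; Controls: unlabelled peptide and DMSO controls; Signal: FP readout, S and P plane fluorescence; Incubation: 1 h at RT.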
Each line names hits and unclear results; the compound was inactive in the other large screens; ! = repeats disagree; [ ] = another dose, or the depositor's remark.

COc1cc(NC(=O)c2cccnc2)ccc1NC(=O)c1ccccc1Cl	none (no result: SR-BI HDL uptake, SR-BI DiI-HDL act, miR122 inh, CAL PDZ FP-1)
CCCN(C)C[C@@H]1Oc2cc(C#CC3CCCC3)ccc2S(=O)(=O)N([C@@H](C)CO)C[C@@H]1C	none (no result: SR-BI HDL uptake, SR-BI DiI-HDL act, CAL PDZ FP-1, CAL PDZ FP-2)
CCOC(=O)c1sc(=NC(=O)c2ccc(C)cc2)n(C)c1C	none (no result: miR122 inh)
C[C@H](CO)N1C[C@H](C)[C@H](CN(C)Cc2ccc(C(=O)Nc3ccccc3N)cc2)Oc2ccc(N(C)C)cc2CC1=O	miR122 inh 355[16.7 µM] (no result: SR-BI HDL uptake, SR-BI DiI-HDL act, CAL PDZ FP-1, CAL PDZ FP-2)
Cc1cccc(C)c1NC(=S)NC(C)(C)CO	CAL PDZ FP-1 78.7 (no result: miR122 inh)
CN1C(=O)c2cc(NC(=O)c3ccc(F)cc3)ccc2OC[C@@H]2O[C@H](CC(=O)NC3CCC3)CC[C@@H]21	none (no result: SR-BI HDL uptake, SR-BI DiI-HDL act, CAL PDZ FP-1, CAL PDZ FP-2)
O=C(CSc1ccc2ccccc2c1)NCCCN1CCCC1=O	none
COCCn1nnnc1C(c1cccs1)N1CCN(c2ccccc2)CC1 (stereo not drawn)	SR-BI HDL uptake 83.4
COc1ccc(-n2nc(C(=O)NCC(=O)N3CCN(c4ccccn4)CC3)c3ccccc3c2=O)c(OC)c1	CAL PDZ FP-1 43
COc1cc(NC(C)=O)ccc1NC(=O)c1cc2ccccc2o1	none (no result: CAL PDZ FP-1)
COc1cc(OC)cc(C(=O)NC(=S)NNC(=O)c2cnccn2)c1	ARNT-TACC3 inh 66
COc1cc([N+](=O)[O-])cc(/C=N/NC(=O)c2cncc(Br)c2)c1O	ARNT-TACC3 inh 69.0 (no result: SR-BI HDL uptake, SR-BI DiI-HDL act)
COc1ccc(S(=O)(=O)N(C)C[C@@H]2OCCCC[C@@H](C)Oc3ccc(NS(C)(=O)=O)cc3C(=O)N([C@@H](C)CO)C[C@@H]2C)cc1	none (no result: SR-BI HDL uptake, SR-BI DiI-HDL act, CAL PDZ FP-1, CAL PDZ FP-2)
COc1ccc(-n2nc(C(=O)NCC(=O)Nc3cc(OC)ccc3OC)c3ccccc3c2=O)cc1	none (no result: SR-BI HDL uptake, SR-BI DiI-HDL act)
CNC(=O)c1cccc(NC(=O)c2cc(-c3ccccc3)nc3c2cnn3C(C)C)c1	SR-BI HDL uptake 82 (no result: miR122 inh)
COc1ccccc1CC(=O)Nc1cc2oc3ccccc3c2cc1OC	SR-BI HDL uptake 86.5
O=C1NN(c2ccccc2)C(=O)/C1=C\c1ccccc1	ARNT-TACC3 inh 8.4
COc1cc(/C=N/n2nnnc2Nc2ccccc2)cc(OC)c1OC	SR-BI HDL uptake 89.1
COc1cc(OC)c(C(=O)NC2CCCc3ccccc32)cc1OC (stereo not drawn)	none (no result: ARNT-TACC3 inh)
CC1CCN(S(=O)(=O)N2CCC(C(=O)NCCc3ccccc3)CC2)CC1	miR122 inh 143
COc1ccc(NC(=O)N2CCN(S(C)(=O)=O)CC2)c(OC)c1	CAL PDZ FP-1 38.1 (no result: miR122 inh)
CC(C)NC(=O)N(C)C[C@@H]1OCCCC[C@H](C)Oc2ccc(NS(=O)(=O)c3ccc(Cl)cc3)cc2C(=O)N([C@@H](C)CO)C[C@@H]1C	none (no result: SR-BI HDL uptake, SR-BI DiI-HDL act, CAL PDZ FP-1, CAL PDZ FP-2)
COc1ccc(C=NN=C2c3ccccc3-c3ccccc32)cc1OC	SR-BI HDL uptake 79 (no result: miR122 inh)
CC(C)(C)c1ccc(C(=O)NC(=S)Nc2nc3c(s2)CCCC3)cc1	none (no result: ARNT-TACC3 inh)
COc1cc(C2=NOC(C(=O)N3CCN(c4ccc(F)cc4)CC3)C2)cc(OC)c1OC (stereo not drawn)	SR-BI HDL uptake 79
CC(C)(C)OC(=O)n1cc(C(=O)c2ccccc2O)cn1	CAL PDZ FP-1 70 (no result: ARNT-TACC3 inh)
C[C@@H]1CN([C@H](C)CO)C(=O)c2cc(C#CC3CC3)cnc2O[C@@H]1CN(C)C(=O)c1ccncc1	none (no result: SR-BI HDL uptake, SR-BI DiI-HDL act, CAL PDZ FP-1, ARNT-TACC3 inh, CAL PDZ FP-2)
COCCn1nnnc1C(c1ccccc1)N1CCN(c2ccccc2)CC1 (stereo not drawn)	none
COc1cccc(CN(C)CC(=O)Nc2cc3oc4ccccc4c3cc2OC)c1	SR-BI HDL uptake 77.5 (no result: miR122 inh)
C[C@H]1CN([C@@H](C)CO)C(=O)c2cc(N(C)C)ccc2O[C@@H]1CN(C)Cc1ccc(C(=O)Nc2ccccc2N)cc1	none (no result: SR-BI HDL uptake, SR-BI DiI-HDL act, CAL PDZ FP-1, CAL PDZ FP-2)
O=C(COC(=O)CNC(=O)c1ccc(Cl)cc1Cl)NCc1ccco1	SR-BI DiI-HDL act 89.0
CCCc1c(C)nc(N2CCN(c3ccccc3OC)CC2)[nH]c1=O	CAL PDZ FP-1 55
